Drawing on ChEMBL document CHEMBL1142299, “Coumarin as attractive casein kinase 2 (CK2) inhibitor scaffold: an integrate approach to elucidate the putative binding motif and explain structure-activity relationships” (J Med Chem, 2008), this text covers IC50 and Ki for 19 compounds.

A short description of this experiment: Inhibition of CK2 in rat liver. The method in brief: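 Native CK2 purified from rat liver. Started with kinase, stopped at 10 min with orthophosphoric acid. Read by phosphocellulose filter binding and counting. Three independent experiments, values averaged.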
What is called IC50 is the concentration that inhibits the measured activity by half. Regarding `CCOC(=O)c1cc2c(Br)cccc2oc1=O`, the IC50 came out at 118 µM.

In the case of `O=c1c2c(O)cccc2oc2c([N+](=O)[O-])ccc(O)c12`, it took 0.4 µM to reach half-maximal inhibition (IC50). On the same count and under the same terms, then `Cc1c(Br)c(=O)oc2c(Br)c(N)ccc12`, with over 40 µM; and `COc1c(O)c(-c2ccnnc2)cc2ccc(=O)oc12`, with over 100 µM; and `O=C(O)/C=C/c1cc(Br)c(Br)c(Br)c1Br`, with 0.11 µM.

As for `Cc1cc(=O)oc2cc(O)cc(O)c12` [5,7-DIHYDROXY-4-METHYLCOUMARIN], the 50% inhibitory concentration (IC50) came to 35 µM. For the compound `O=c1cc(CCl)c2ccc(O)cc2o1`, the IC50 is over 40 µM. Same read-out and setting: in the case of `Cc1cc(=O)oc2cc(O)ccc12` [HYMECROMONE] it was over 100 µM; in that of `Cc1cc(=O)oc2cc3c([N+](=O)[O-])c(O)ccc3cc12`, 0.3 µM. Regarding `Cc1cc(=O)oc2c(C=O)c(O)ccc12`, the IC50 was over 40 µM.

`O=c1ccc2ccc(O)cc2o1` [UMBELLIFERONE]: the IC50 is over 100 µM.

The compound `COc1cc(O)cc2oc(=O)c(C)cc12` showed an IC50 of over 40 µM. The same measure, in the same setting: in the case of `Cc1cc(=O)oc2c(C)c(O)c([N+](=O)[O-])cc12` it was 30 µM; in that of `Cc1c(Br)c(=O)oc2c(O)c(O)ccc12`, 10.5 µM; in that of `O=c1oc2c(O)c(O)cc3c(=O)oc4c(O)c(O)cc1c4c23` [ELLAGIC ACID], 0.04 µM. Still for that read-out and setting: in the case of `Cc1c(Br)c(=O)oc2c(Br)c(O)c(O)cc12` it was 2 µM. Same read-out and setting: then `O=c1ccc2c(O)cc(O)cc2o1`, with 35 µM. By Ki is commonly meant a measure of affinity in units of concentration, obtained from inhibition or displacement. Low values mean higher affinity, high ones lower affinity. In the case of `Cc1c(Br)c(=O)oc2c(Br)c(O)ccc12`, the half-maximal inhibitory concentration (IC50) turned out to be 0.1 µM and the Ki is 0.06 µM. In turn, `Cc1c(Br)c(=O)oc2c(C=O)c(O)ccc12` displayed an IC50 of 3.3 µM.
